In ChEMBL document CHEMBL3244406, “11,12-Secoprostaglandins. 5. 8-Acetyl- or 8-(1-hydroxyethyl)-12-hydroxy-13-aryloxytridecanoic acids and sulfonamide isosteres as inhibitors of platelet aggregation” (1978):
The source made the active and inactive calls. No cut-off for these calls is given here.

Tests used:
[1] = species on record: Mus musculus; assay: (§1) Induction of prostaglandin-like activity in CD-1 mouse ovary assessed as fold increase in [14C]-cAMP formation using ATP-[14C] substrate at 25 ug/ml after 30 mins incubation by PG assay; assay type: functional; conditions: Female gonad
[2] = (§2) Induction of prostaglandin-like activity in CD-1 mouse ovary assessed as fold increase in [14C]-cAMP formation using ATP-[14C] substrate at 100 ug/ml after 30 mins incubation by PG assay; assay type: functional, Female gonad
[3] = system: Platelet; assay: Inhibition of bovine collagen-induced platelet aggregation isolated from po treated Hartley guinea pig after 1 hr treatment; assay type: functional; conditions: Cavia porcellus
In short: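 Male Hartley guinea pigs (0.6-1.1 kg) dosed orally, suspended in 5 ml/kg EtOH-H2O Emulphor, three animals at each of three doses plus vehicle controls. Cardiac-puncture blood taken 1 h later, pooled per group, PRP spun at 200g for 10 min, platelets matched with PPP.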

[4] = (§3) Induction of prostaglandin-like activity in CD-1 mouse ovary assessed as fold increase in [14C]-cAMP formation using ATP-[14C] substrate at 10 ug/ml after 30 mins incubation by PG assay; assay type: functional, Female gonad
[5] = as §1; assay type: functional, Female gonad
[6] = species on record: Mus musculus; assay: as §2; assay type: functional; conditions: Female gonad
[7] = species on record: Mus musculus; assay: as §3; assay type: functional; conditions: Female gonad
[8] = system: Platelet; assay: Inhibition of bovine collagen-induced platelet aggregation isolated from ip treated Hartley guinea pig after 1 hr treatment; assay type: functional; conditions: Cavia porcellus

CC(=O)C(CCCCCCC(=O)O)CCCC(O)COc1ccc(F)cc1 (configuration not stated)
Activity [1]: inactive | fold change (FC) [2]: 4 | ED50 [3]: 0.5 mg/kg

CS(=O)(=O)N(CCCCCCC(=O)O)CCCC(O)COc1ccc(Cl)cc1 (configuration not stated)
fold change (FC) [4]: 8 | fold change (FC) [5]: 21 | fold change (FC) [2]: 31 | ED50 [3]: 10 mg/kg

CS(=O)(=O)N(CCCCCCC(=O)O)CCCC(O)CSc1ccc(F)cc1 (configuration not stated)
fold change (FC) [4]: 6 | fold change (FC) [5]: 14 | fold change (FC) [2]: 18 | ED50 [3]: 6 mg/kg

CC(=O)C(CCCCCCC(=O)O)CCCC(O)COc1ccc(C(C)(C)C)cc1 (configuration not stated)
Activity [1]: inactive | Activity [6]: inactive | ED50 [3]: 10 mg/kg

CCCCCC(O)CCCC(CCCCCCC(=O)O)C(C)=O (mixture of isomers)
fold change (FC) [4]: 11 | fold change (FC) [5]: 14 | fold change (FC) [2]: 23 | ED50 [3]: 6.5 mg/kg

CS(=O)(=O)N(CCCCCCC(=O)O)CCCC(O)COc1ccc(F)cc1 (configuration not stated)
fold change (FC) [4]: 2 | fold change (FC) [5]: 7 | fold change (FC) [2]: 11 | ED50 [3]: 0.04 mg/kg

CC(O)C(CCCCCCC(=O)O)CCCC(O)COc1ccc(F)cc1 (configuration not stated)
Activity [1]: inactive | fold change (FC) [2]: 3 | ED50 [3]: 1 mg/kg

CC(O)C(CC#CCCCC(=O)O)CCCC(O)COc1ccc(F)cc1 (configuration not stated)
Activity [1]: inactive | fold change (FC) [2]: 2 | ED50 [3]: 0.04 mg/kg

CS(=O)(=O)N(CCCCCCC(=O)O)CCCC(O)CS(=O)(=O)c1ccc(F)cc1 (configuration not stated)
Activity [1]: inactive | fold change (FC) [2]: 3 | ED50 [3]: > 10 mg/kg

CC(=O)C(CCCCCCC(=O)O)CCCC(O)COc1cccc(C(F)(F)F)c1 (configuration not stated)
Activity [1]: inactive | Activity [6]: inactive | ED50 [3]: > 10 mg/kg

Cc1ccc(OCC(O)CCCN(CCCCCCC(=O)O)S(C)(=O)=O)cc1 (configuration not stated)
fold change (FC) [4]: 4 | fold change (FC) [5]: 11 | fold change (FC) [2]: 16 | ED50 [3]: 5 mg/kg

CC(O)C(C/C=C\CCCC(=O)O)CCCC(O)COc1ccc(F)cc1 (configuration not stated)
Activity [1]: inactive | fold change (FC) [2]: 3 | ED50 [3]: 0.12 mg/kg

CC(=O)Oc1ccccc1C(=O)O [ASPIRIN]
ED50 [3]: 4.5 mg/kg

CC(=O)C(CC#CCCCC(=O)O)CCCC(O)COc1ccc(F)cc1 (configuration not stated)
Activity [1]: inactive | Activity [6]: inactive | ED50 [3]: 0.25 mg/kg

CS(=O)(=O)N(CCCCCCC(=O)O)CCCC(O)COc1cccc(F)c1 (configuration not stated)
fold change (FC) [5]: 2 | fold change (FC) [2]: 4 | ED50 [3]: 1 mg/kg

CC(O)C(CCCCCCC(=O)O)CCCC(O)COc1ccc(C(F)(F)F)cc1 (configuration not stated)
Activity [1]: inactive | Activity [6]: inactive | ED50 [3]: 1 mg/kg

CS(=O)(=O)N(C/C=C\CCCC(=O)O)C/C=C/C(O)COc1cccc(C(F)(F)F)c1 (configuration not stated)
Activity [1]: inactive | Activity [6]: inactive | ED50 [3]: 5 mg/kg

CC(=O)C(CCCCCCC(=O)O)CCCC(O)COc1ccccc1OCc1ccccc1 (configuration not stated)
Activity [1]: inactive | Activity [6]: inactive | ED50 [3]: > 10 mg/kg

CS(=O)(=O)N(C/C=C\CCCC(=O)O)C/C=C/C(O)COc1ccc(F)cc1 (configuration not stated)
fold change (FC) [4]: 2 | fold change (FC) [5]: 4 | fold change (FC) [2]: 11 | ED50 [3]: 0.01 mg/kg

COc1ccc(OCC(O)CCCN(CCCCCCC(=O)O)S(C)(=O)=O)cc1 (configuration not stated)
Activity [7]: inactive | fold change (FC) [5]: 3 | fold change (FC) [2]: 16 | ED50 [3]: > 10 mg/kg

CCCCC[C@H](O)/C=C/[C@H]1[C@H](O)CC(=O)[C@@H]1CCCCCCC(=O)O [ALPROSTADIL]
fold change (FC) [4]: 60 | ED50 [8]: 0.02 mg/kg

CC(O)C(CCCCCCC(=O)O)CCCC(O)COc1cccc(Cl)c1 (configuration not stated)
Activity [1]: inactive | fold change (FC) [2]: 2 | ED50 [3]: 7.5 mg/kg

CS(=O)(=O)N(CCCCCCC(=O)O)CCCC(O)COc1ccccc1F (configuration not stated)
Activity [1]: inactive | Activity [6]: inactive | ED50 [3]: 0.15 mg/kg

CS(=O)(=O)N(CCCCCCC(=O)O)CCCC(O)COc1cccc(Cl)c1 (configuration not stated)
Activity [1]: inactive | fold change (FC) [2]: 5 | ED50 [3]: 1 mg/kg

CCCCCC(O)CCCN(CCCCCCC(=O)O)S(C)(=O)=O (racemic)
fold change (FC) [4]: 40 | fold change (FC) [5]: 56 | fold change (FC) [2]: 61 | ED50 [3]: 6 mg/kg

CC(=O)C(CCCCCCC(=O)O)CCCC(O)COc1ccccc1O (configuration not stated)
Activity [1]: inactive | Activity [6]: inactive | ED50 [3]: 5 mg/kg

CC(=O)C(C/C=C\CCCC(=O)O)CCCC(O)COc1ccc(F)cc1 (configuration not stated)
Activity [1]: inactive | fold change (FC) [2]: 2 | ED50 [3]: 0.09 mg/kg

CC(O)C(CCCCCCC(=O)O)CCCC(O)COc1ccccc1F (configuration not stated)
Activity [1]: inactive | Activity [6]: inactive | ED50 [3]: 7.5 mg/kg

CS(=O)(=O)N(CCCCCCC(=O)O)CCCC(O)COc1ccccc1 (configuration not stated)
Activity [1]: inactive | fold change (FC) [2]: 3 | ED50 [3]: 1 mg/kg
